Consider 7 compounds from ChEMBL document CHEMBL1141276, “Cytotoxic and Antihaptotactic beauvericin analogues from precursor-directed biosynthesis with the insect pathogen Beauveria bassiana ATCC 7159” (J Nat Prod, 2007).

pIC50: −log10 of the molar value.

Assay [1] can be described thus: Antihaptotactic activity in human PC-3M cells assessed as inhibition of cell migration by wound healing assay. It counts as functional, cell-based. The gist of the method:
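Wound-healing (scratch) migration assay on a PC-3M monolayer, with the wound closure quantified. The result is the IC50 for inhibition of migration in µM, averaged from 2–4 independent experiments with 4 replicates each.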

Assay [2] is described as follows: Cytotoxicity against human PC-3M cells by MTT assay. The format is functional, cell-based. In a few lines:
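Tetrazolium (MTT) cytotoxicity assay on monolayers of the metastatic prostate cancer line PC-3M. The result is given as IC50 in µM, averaged from 2–4 independent experiments with 4 replicates each.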
(In general: Tetrazolium assays rely on reduction of a dye to a coloured formazan, in cell work by metabolically active cells.)

Assay [3] is described as follows: Ratio of cytotoxic IC50 to antihaptotactic IC50 in PC-3M cells. It counts as functional, Homo sapiens. The gist of the method:
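Index computed as the MTT cytotoxicity IC50 divided by the wound-healing antihaptotactic IC50. Both IC50s were measured in PC-3M cells, each averaged from 2–4 independent experiments with 4 replicates.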

For `CC[C@H]1OC(=O)[C@H](Cc2ccccc2)N(C)C(=O)[C@@H](C(C)C)OC(=O)[C@H](Cc2ccccc2)N(C)C(=O)[C@@H](C(C)C)OC(=O)[C@H](Cc2ccccc2)N(C)C1=O` [BEAUVERICIN G1], the pIC50 (in general, the IC50 on a negative log10 scale, so that one unit is a factor of ten) was 5.42 in assay [1] and 5.30 in assay [2]. In assay [3], the Ratio is given as 1.3.

On to `CC[C@H]1OC(=O)[C@H](Cc2ccccc2)N(C)C(=O)[C@@H](CC)OC(=O)[C@H](Cc2ccccc2)N(C)C(=O)[C@@H](C(C)C)OC(=O)[C@H](Cc2ccccc2)N(C)C1=O` [BEAUVERICIN G2], for which the values for the pIC50 in assay [1] and in assay [2] were 5.12 and 4.98, respectively. The Ratio in assay [3] turned out to be 1.4.

As for `CC[C@H]1OC(=O)[C@H](Cc2ccccc2)N(C)C(=O)[C@@H](CC)OC(=O)[C@H](Cc2ccccc2)N(C)C(=O)[C@@H](CC)OC(=O)[C@H](Cc2ccccc2)N(C)C1=O` [BEAUVERICIN G3], the pIC50 was 4.76 in assay [1] and 4.79 in assay [2]. Moreover, in assay [3], the Ratio is reported as 0.9.

For `CC(C)[C@H]1OC(=O)[C@H](Cc2cccc(F)c2)N(C)C(=O)[C@@H](C(C)C)OC(=O)[C@H](Cc2ccccc2)N(C)C(=O)[C@@H](C(C)C)OC(=O)[C@H](Cc2ccccc2)N(C)C1=O` [BEAUVERICIN H1], the values for the pIC50 in assay [1] and in assay [2] were 5.49 and 5.13, respectively. In addition, in assay [3], the Ratio is recorded as 2.3.

With `CC(C)[C@H]1OC(=O)[C@H](Cc2cccc(F)c2)N(C)C(=O)[C@@H](C(C)C)OC(=O)[C@H](Cc2cccc(F)c2)N(C)C(=O)[C@@H](C(C)C)OC(=O)[C@H](Cc2ccccc2)N(C)C1=O` [BEAUVERICIN H2], the pIC50 in assay [1] is 5.49; in assay [2], 5.21. In addition, in assay [3], the Ratio came out at 1.9.

On to `CC(C)[C@H]1OC(=O)[C@H](Cc2cccc(F)c2)N(C)C(=O)[C@@H](C(C)C)OC(=O)[C@H](Cc2cccc(F)c2)N(C)C(=O)[C@@H](C(C)C)OC(=O)[C@H](Cc2cccc(F)c2)N(C)C1=O` [BEAUVERICIN H3], for which the results for the pIC50 in assay [1] and in assay [2] were 5.49 and 5.36, respectively. In assay [3], the Ratio is 1.4.

For the compound `CC(C)[C@@H]1OC(=O)[C@@H](Cc2ccccc2)N(C)C(=O)[C@H](C(C)C)OC(=O)[C@@H](Cc2ccccc2)N(C)C(=O)[C@H](C(C)C)OC(=O)[C@@H](Cc2ccccc2)N(C)C1=O` [BEAUVERICIN], the pIC50 is 5.46 in assay [1] and 5.10 in assay [2]. In assay [3], the Ratio turned out to be 2.3.
